For experiment [1], the target named is T1, C-X-C chemokine receptor type 2 (Homo sapiens) (UniProt P25025).
T1 sequence (whole entry): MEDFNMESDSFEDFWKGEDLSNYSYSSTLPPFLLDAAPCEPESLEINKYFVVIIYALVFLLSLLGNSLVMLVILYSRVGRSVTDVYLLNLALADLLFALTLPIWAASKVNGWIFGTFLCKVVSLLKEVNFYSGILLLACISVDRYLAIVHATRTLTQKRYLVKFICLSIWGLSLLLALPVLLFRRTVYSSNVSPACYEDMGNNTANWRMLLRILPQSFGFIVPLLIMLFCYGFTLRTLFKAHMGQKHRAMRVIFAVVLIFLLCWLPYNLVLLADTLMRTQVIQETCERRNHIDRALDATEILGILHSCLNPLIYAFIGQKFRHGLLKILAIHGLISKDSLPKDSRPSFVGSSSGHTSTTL
Briefly: Antagonist activity at CXCR2 (unknown origin) expressed in HEK293T cells cotransfected with GFP and p22F assessed as inhibition of CXCL8-reduced cAMP production at 5 uM incubated for 10 mins followed by CXCL8 stimulation and measured after 10 mins by luminescence based assay. It counts as functional, cell-based. The note with it: filed as antagonist, time 20.0 min. Put shortly:
(§1)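 293T-CXCR2-GFP-p22F cells express a cAMP-sensitive firefly luciferase. They were seeded at 30000 cells/well overnight in CO2-independent medium with 10% FBS, then incubated with 1% cAMP reagent for 2 h at 37 °C. Cells were pretreated with compound for 10 min, given CXCL8 (50 nM) for 10 min, then stimulated with forskolin (50 μM) until maximal signal (~80 min). Luminescence read-out.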
In general terms: Cyclic AMP is a second messenger, typically raised through Gs and lowered through Gi signalling.

Experiment [2] addresses T1, C-X-C chemokine receptor type 2 (Homo sapiens). Briefly: Antagonist activity at CXCR2 (unknown origin) expressed in HEK293T cells cotransfected with GFP assessed as inhibition of CXCL8-induced JNK phosphorylation at 10 uM post CXCL8 treatment by immunoblot assay. The class given is cell-based. Put shortly:
(§2)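 293T-CXCR2-GFP cells (5 x 10^5/well) were attached overnight, treated with compounds and lysed in RIPA buffer with protease/phosphatase inhibitors. Lysates were normalized by BCA and resolved on 10% SDS-PAGE. Blots were probed overnight at 4 °C with antibodies (1:500-1:1000) to p-ERK1/2, p-JNK, p-cJUN or p-p38, then with a fluorescent secondary antibody, and imaged by infrared imaging.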
On the technique in general: A western blot detects proteins with antibodies after separation by electrophoresis.

Another experiment concerns U2OS. The experiment in a line: Antimigratory activity against human U2OS cells overexpressing CXCR2/bla assessed as reduction in CXCL8-mediated wound closure at 10 uM incubated for 20 mins followed by CXCL8 stimulation and measured after 24 hrs by Giemsa staining based scratch wound healing assay. The class given is functional, cell-based. The note with it: time 24.3 hrs. The method in brief: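 CXCR2-bla U2OS cells were seeded at 35000/well in DMEM with 1% FBS overnight and scratched with a pipette tip. Compounds (10 μM) were added for 20 min, then CXCL8 (60 nM) for 24 h; unstimulated wells served as control. Cells were methanol-fixed, Giemsa-stained and imaged by transmitted light. Two independent experiments were run in duplicate.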

In experiment [3] the target is T1, C-X-C chemokine receptor type 2 (Homo sapiens). Briefly: Antagonist activity at CXCR2 (unknown origin) expressed in HEK293T cells cotransfected with GFP assessed as inhibition of CXCL8-induced p38 phosphorylation at 10 uM post CXCL8 treatment by immunoblot assay. It counts as cell-based. Put shortly:
as §2

The target is the same in experiment [4]. The experiment in a line: Antagonist activity at CXCR2 (unknown origin) expressed in HEK293T cells cotransfected with GFP assessed as inhibition of CXCL8-induced cJUN phosphorylation at 10 uM post CXCL8 treatment by immunoblot assay. The class given is cell-based. Put shortly:
as §2

For experiment [5] the target is unchanged. Briefly: Antagonist activity at CXCR2 (unknown origin) expressed in HEK293T cells cotransfected with GFP assessed as inhibition of CXCL8-induced AKT phosphorylation at 10 uM post CXCL8 treatment by immunoblot assay. It counts as cell-based.
For experiment [6] the target is unchanged. Briefly: Antagonist activity at CXCR2 (unknown origin) expressed in HEK293T cells cotransfected with GFP and p22F assessed as inhibition of […] at 15 uM incubated at 37 degC for 30 min and at room temperature for 30 min by fluorescence based assay. The class given is functional, cell-based. The note with it: filed as antagonist, time 60.0 min. Put shortly:
(§3)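 293T-CXCR2-GFP cells were seeded at 30000 cells/well and loaded next day with Fluo-4 NW dye plus probenecid ([…] final). Loading was 30 min at 37 °C, then 30 min at room temperature, protected from light. Compound and CXCL8 (300 nM, by injector) were added. Fluorescence was read immediately (ex 490/em 535 nm) and normalized to the pre-stimulation baseline.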
On the technique in general: Calcium flux is commonly read through the fluorescence of an indicator in the cells.

For experiment [7] the target is unchanged. Briefly: Antagonist activity at CXCR2 (unknown origin) expressed in HEK293T cells cotransfected with GFP assessed as inhibition of CXCL8-induced ERK1/2 phosphorylation pretreated at 10 uM followed by treated with CXCL8 by immunoblot assay. The class given is cell-based. As to conditions: filed as antagonist. Put shortly: as §2
The test system of a further experiment is SK-OV-3. Briefly: Inhibition of colony formation in human SK-OV-3 cells at 8.9 to 20 uM incubated for 7 to 10 days in presence of doxorubicin by crystal violet staining based assay. The note with it: dose 8.9-20 µM, time 7-10 day. It counts as functional, cell-based. Put shortly: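 Colony formation: cells were seeded at 300/well, attached overnight, then treated with compounds for 7-10 days until colonies formed in DMSO wells. Colonies were stained with 0.05% crystal violet for 30 min and washed with water.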

For experiment [8], the target named is T2, Alpha-2A adrenergic receptor (Homo sapiens, UniProt P08913).
T2 sequence (P08913 whole entry): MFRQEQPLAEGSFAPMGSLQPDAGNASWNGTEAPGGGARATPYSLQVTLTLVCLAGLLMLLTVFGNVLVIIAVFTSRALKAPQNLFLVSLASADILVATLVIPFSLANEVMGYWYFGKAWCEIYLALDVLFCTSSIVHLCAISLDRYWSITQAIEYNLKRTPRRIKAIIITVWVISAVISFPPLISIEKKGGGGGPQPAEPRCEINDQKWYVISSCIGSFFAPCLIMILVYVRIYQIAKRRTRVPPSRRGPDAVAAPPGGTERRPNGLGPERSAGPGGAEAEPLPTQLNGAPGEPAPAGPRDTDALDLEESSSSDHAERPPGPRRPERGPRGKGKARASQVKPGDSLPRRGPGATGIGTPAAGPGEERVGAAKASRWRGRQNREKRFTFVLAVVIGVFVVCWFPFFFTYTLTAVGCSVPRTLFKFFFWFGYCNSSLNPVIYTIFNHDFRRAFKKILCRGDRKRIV
The experiment in a line: Inhibition of alpha 2a-adrenergic receptor (unknown origin) by radioligand binding assay. The method in brief: (§4)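 Secondary radioligand binding assay determining equilibrium binding affinity (Ki).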

In experiment [9] the target is T3, C-X-C chemokine receptor type 2 (Homo sapiens, UniProt P25025).
T3 sequence (P25025 whole entry): T1 sequence (whole entry)
Briefly: Antagonist activity at CXCR2 (unknown origin) expressed in U2OS cells cotransfected with beta-arrestin/TEV protease fusion protein and beta-lactamase assessed as inhibition of CXCL8-induced beta arrestin2 recruitment preincubated for 30 mins followed by CXCL8 stimulation and measured after 5 hrs by FRET based fluorescence/Tango assay. The class given is cell-based.

For experiment [10], the target named is T4, Translocator protein (Homo sapiens, UniProt P30536). Briefly: Inhibition of PBR (unknown origin) by radioligand binding assay. The method in brief: as §4
T4 sequence (P30536 whole entry): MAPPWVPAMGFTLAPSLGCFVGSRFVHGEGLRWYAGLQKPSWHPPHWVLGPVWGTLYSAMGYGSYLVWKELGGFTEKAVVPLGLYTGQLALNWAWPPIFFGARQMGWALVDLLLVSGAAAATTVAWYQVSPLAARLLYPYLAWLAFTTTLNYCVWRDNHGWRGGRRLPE
Experiment [11] has as its target T5, Alpha-2A adrenergic receptor (Homo sapiens) (UniProt P08913).
T5 sequence (whole entry): T2 sequence (P08913 whole entry)
Briefly: Inhibition of alpha 2a-adrenergic receptor (unknown origin) at 10 uM by radioligand binding assay relative to control. The method in brief:
(§5)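 Primary radioligand binding screen across 50 GPCRs at a single concentration of 10 μM. Compounds with ≥50% inhibition went on to secondary binding.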

Experiment [12] deals with T4, Translocator protein. Briefly: Inhibition of PBR (unknown origin) at 10 uM by radioligand binding assay relative to control. The method in brief: as §5
For experiment [13], the target named is T6, 5-hydroxytryptamine receptor 2B (Homo sapiens, UniProt P41595). The experiment in a line: Inhibition of 5-HT2B (unknown origin) at 10 uM by radioligand binding assay relative to control. The method in brief: as §5
T6 sequence (P41595 whole entry): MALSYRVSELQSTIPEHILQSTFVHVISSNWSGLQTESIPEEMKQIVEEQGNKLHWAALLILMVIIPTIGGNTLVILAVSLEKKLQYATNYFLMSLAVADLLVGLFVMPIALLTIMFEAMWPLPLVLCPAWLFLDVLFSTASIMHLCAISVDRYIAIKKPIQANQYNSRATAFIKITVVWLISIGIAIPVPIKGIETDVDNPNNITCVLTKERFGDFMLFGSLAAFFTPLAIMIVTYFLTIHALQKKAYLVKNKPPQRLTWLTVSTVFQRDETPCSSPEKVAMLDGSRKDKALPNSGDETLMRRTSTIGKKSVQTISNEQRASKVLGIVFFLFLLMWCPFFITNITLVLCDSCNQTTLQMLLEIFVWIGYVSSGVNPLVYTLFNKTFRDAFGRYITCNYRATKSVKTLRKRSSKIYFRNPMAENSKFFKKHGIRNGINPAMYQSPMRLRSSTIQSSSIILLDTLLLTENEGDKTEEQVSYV
The target in experiment [14] is T6, 5-hydroxytryptamine receptor 2B. The experiment in a line: Inhibition of 5-HT2B (unknown origin) by radioligand binding assay. The method in brief: as §4
The target in experiment [15] is C-X-C chemokine receptor type 4 (Homo sapiens, UniProt P61073). Briefly: Antagonist activity at CXCR4 (unknown origin) expressed in U2OS cells cotransfected with beta-arrestin/TEV protease fusion protein and beta-lactamase assessed as inhibition of SDF1-alpha-induced beta arrestin2 recruitment preincubated for 30 mins followed by SDF1-alpha stimulation and measured after 5 hrs by FRET based fluorescence/Tango assay.
C-X-C chemokine receptor type 4, sequence (P61073 whole entry, the tested form may be a part): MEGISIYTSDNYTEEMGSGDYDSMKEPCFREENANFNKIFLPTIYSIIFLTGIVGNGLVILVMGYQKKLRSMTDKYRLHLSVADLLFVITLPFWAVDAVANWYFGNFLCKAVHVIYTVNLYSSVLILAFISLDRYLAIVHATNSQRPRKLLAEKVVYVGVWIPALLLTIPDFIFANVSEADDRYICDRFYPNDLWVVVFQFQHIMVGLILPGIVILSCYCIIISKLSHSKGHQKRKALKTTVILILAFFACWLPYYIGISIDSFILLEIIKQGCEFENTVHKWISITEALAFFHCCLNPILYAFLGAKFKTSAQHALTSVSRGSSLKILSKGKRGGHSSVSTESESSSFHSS

For experiment [16], the target named is T1, C-X-C chemokine receptor type 2 (Homo sapiens). Briefly: Antagonist activity at CXCR2 (unknown origin) expressed in HEK293T cells cotransfected with GFP and p22F assessed as inhibition of CXCL8-reduced cAMP production at 10 uM incubated for 10 mins followed by CXCL8 stimulation and measured after 10 mins by luminescence based assay. The class given is functional, cell-based. The note with it: time 20.0 min. Put shortly:
as §1

Experiment [17] shares this target. The experiment in a line: Antagonist activity at CXCR2 (unknown origin) expressed in HEK293T cells cotransfected with GFP assessed as inhibition of CXCL8-induced ERK1/2 phosphorylation pretreated at 10 to 30 uM followed by treated with CXCL8 by immunoblot assay. The note with it: filed as antagonist, dose 10-30 µM. It counts as cell-based. The method in brief:
as §2

Experiment [18] shares this target. Briefly: Antagonist activity at CXCR2 (unknown origin) expressed in HEK293T cells cotransfected with GFP assessed as inhibition of CXCL8-induced JNK phosphorylation at 10 to 30 uM post CXCL8 treatment by immunoblot assay. The class given is cell-based. As to conditions: dose 10-30 µM. Put shortly:
as §2

Experiment [19] has the same target. Briefly: Antagonist activity at CXCR2 (unknown origin) expressed in HEK293T cells cotransfected with GFP assessed as inhibition of CXCL8-induced AKT phosphorylation at 10 to 30 uM post CXCL8 treatment by immunoblot assay. The note with it: dose 10-30 µM. The class given is cell-based.
Experiment [20] shares this target. The experiment in a line: Antagonist activity at CXCR2 (unknown origin) expressed in HEK293T cells cotransfected with GFP and p22F assessed as inhibition of […] at 30 uM incubated at 37 degC for 30 min and at room temperature for 30 min by fluorescence based assay. It counts as functional, cell-based. The note with it: time 60.0 min. Put shortly:
as §3

The target is the same in experiment [21]. Briefly: Antagonist activity at CXCR2 (unknown origin) expressed in HEK293T cells cotransfected with GFP assessed as inhibition of CXCL8-induced cJUN phosphorylation at 10 to 30 uM post CXCL8 treatment by immunoblot assay. The class given is cell-based. The note with it: dose 10-30 µM. The method in brief: as §2
Experiment [22] shares this target. Briefly: Antagonist activity at CXCR2 (unknown origin) expressed in HEK293T cells cotransfected with GFP assessed as inhibition of CXCL8-induced p38 phosphorylation at 10 to 30 uM post CXCL8 treatment by immunoblot assay. The class given is cell-based. The note with it: dose 10-30 µM. Put shortly: as §2
Experiment [23] has the same target. Briefly: Antagonist activity at CXCR2 (unknown origin) expressed in U2OS cells cotransfected with beta-arrestin/TEV protease fusion protein and beta-lactamase assessed as inhibition of CXCL8-induced beta arrestin2 recruitment at 10 uM preincubated for 30 mins followed by CXCL8 stimulation and measured after 5 hrs by FRET based fluorescence/Tango assay relative to control. It counts as cell-based. Put shortly:
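Tango assay: CXCR2-bla or CXCR4-bla U2OS cells were seeded at 11000/well for 24 h in DMEM with 1% dialyzed FBS. Cells were pretreated with inhibitor for 30 min, then given CXCL8 (12 nM; CXCR2) or SDF-1α (60 nM; CXCR4) for 5 h at 37 °C. […] IC50 is the mean±SD of ≥3 independent experiments.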

One may read the inhibition as the drop in the measured response relative to a control, in per cent. For orientation: Ki means the dissociation constant of the complex between target and ligand, obtained from inhibition or displacement. Usually IC50 stands for the concentration at which inhibition is half-maximal.

Active and inactive are the calls of the source. No cut-off for these calls is given here. Bounds are passed on as bounds.

Take `N#Cc1ccc(NC(=O)Nc2ccccc2Br)c2nn[nH]c12`: the outcome in [1], in experiment [6] and in experiment [7] was Active. Also, the outcome in experiment [2], in experiment [3], in experiment [4] and in experiment [5] was inactive. Further, the inhibition result in the experiment on U2OS was “Active”.
With `CC1COCc2sc(NC(=S)Nc3ccccc3)c(C(=O)OC(C)(C)C)c21` (centres undefined), the inhibition entry with SK-OV-3 is “Active”. Also, the results for the Ki (in experiment [8]; at Translocator protein [10]; in experiment [14]) were greater than 10 µM, 4 µM and greater than 10 µM, respectively. For the same compound, the IC50 in experiment [9] is 1.7 µM; in experiment [15], greater than 15 µM. Besides, the inhibition in experiment [11] was found to be 55.2%; at Translocator protein [12], 63.1%; in experiment [13], 58%.
On to `CC(C)(C)OC(=O)c1c(NC(=S)Nc2ccc(F)cc2)sc2c1CCOC2`, for which the inhibition result with SK-OV-3 and in the experiment on U2OS was “Active” in each case. Also, the result in [16], in [18], in [19], in [20], in experiment [21] and in [22] was inactive. Moreover, the outcome in [17] was Active. In addition, the IC50 in experiment [9] is 1.1 µM; in [15] it was greater than 30 µM. In addition, the inhibition in experiment [23] was determined as 87%.

The values above are taken from ChEMBL document CHEMBL4765436, “Discovery, structure-activity relationship study and biological evaluation of 2-thioureidothiophene-3-carboxylates as a novel class of C-X-C chemokine receptor 2 (CXCR2) antagonists” (Eur J Med Chem, 2020).
